Tested on: adult patients with advanced non-haematological malignancies
Assay: Safety and tolerability
Format: in vivo, human
Outline: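 Patients on milled oral capsules, fasted, in 28-day cycles. AEs and SAEs recorded from first dose through 30 days after last dose. Graded by NCI CTCAE v4.03 and coded to MedDRA v19.0. Relatedness to study drug judged by investigator.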

## CC(C)n1nc(-c2ccc3oc(N)nc3c2)c2c(N)ncnc21 [TAK-228, Sapanisertib]
QD 3 mg (n=11)
  AE resulting in TAK-228 discontinuation: 0 n (%)
  Drug-related AE: 10 (91) n (%)
  Drug-related AE: Abdominal pain: 2 (18) n (%)
  Drug-related AE: Decreased appetite: 3 (27) n (%)
  Drug-related AE: Diarrhoea: 2 (18) n (%)
  Drug-related AE: Fatigue: 6 (55) n (%)
  Drug-related AE: Hyperglycaemia: 2 (18) n (%)
  Drug-related AE: Nausea: 4 (36) n (%)
  Drug-related AE: Pruritus: 4 (36) n (%)
  Drug-related AE: Rash: 1 (9) n (%)
  Drug-related AE: Rash (maculopapular): 4 (36) n (%)
  Drug-related AE: Stomatitis: 1 (9) n (%)
  Drug-related AE: Vomiting: 1 (9) n (%)
  Drug-related SAE: 0 n (%)
  Drug-related grade ≥3 AE: 5 (46) n (%)
  Grade ≥3 AE: 6 (55) n (%)
  Grade ≥3 AE: Abdominal pain: 1 (9) n (%)
  Grade ≥3 AE: Anaemia: 0 n (%)
  Grade ≥3 AE: Blood phosphorus decreased: 1 (9) n (%)
  Grade ≥3 AE: Diarrhoea: 1 (9) n (%)
  Grade ≥3 AE: Fatigue: 0 n (%)
  Grade ≥3 AE: Hyperglycaemia: 1 (9) n (%)
  Grade ≥3 AE: Hyponatraemia: 1 (9) n (%)
  Grade ≥3 AE: Rash macular: 1 (9) n (%)
  On-study deaths: 0 n (%)
  SAE: 3 (27) n (%)
QD 4 mg (n=6)
  AE resulting in TAK-228 discontinuation: 1 (17) n (%)
  Drug-related AE: 6 (100) n (%)
  Drug-related AE: Abdominal pain: 1 (17) n (%)
  Drug-related AE: Decreased appetite: 2 (33) n (%)
  Drug-related AE: Diarrhoea: 3 (50) n (%)
  Drug-related AE: Fatigue: 4 (67) n (%)
  Drug-related AE: Hyperglycaemia: 1 (17) n (%)
  Drug-related AE: Nausea: 1 (17) n (%)
  Drug-related AE: Pruritus: 3 (50) n (%)
  Drug-related AE: Rash: 2 (33) n (%)
  Drug-related AE: Rash (maculopapular): 0 n (%)
  Drug-related AE: Stomatitis: 2 (33) n (%)
  Drug-related AE: Vomiting: 1 (17) n (%)
  Drug-related SAE: 0 n (%)
  Drug-related grade ≥3 AE: 5 (83) n (%)
  Grade ≥3 AE: 6 (100) n (%)
  Grade ≥3 AE: Abdominal pain: 0 n (%)
  Grade ≥3 AE: Anaemia: 0 n (%)
  Grade ≥3 AE: Blood phosphorus decreased: 0 n (%)
  Grade ≥3 AE: Diarrhoea: 0 n (%)
  Grade ≥3 AE: Fatigue: 2 (33) n (%)
  Grade ≥3 AE: Hyperglycaemia: 1 (17) n (%)
  Grade ≥3 AE: Hyponatraemia: 1 (17) n (%)
  Grade ≥3 AE: Rash macular: 1 (17) n (%)
  On-study deaths: 1 (17) n (%)
  SAE: 2 (33) n (%)
QD Total (n=17)
  AE resulting in TAK-228 discontinuation: 1 (6) n (%)
  Drug-related AE: 16 (94) n (%)
  Drug-related AE: Abdominal pain: 3 (18) n (%)
  Drug-related AE: Decreased appetite: 5 (29) n (%)
  Drug-related AE: Diarrhoea: 5 (29) n (%)
  Drug-related AE: Fatigue: 10 (59) n (%)
  Drug-related AE: Hyperglycaemia: 3 (18) n (%)
  Drug-related AE: Nausea: 5 (29) n (%)
  Drug-related AE: Pruritus: 7 (41) n (%)
  Drug-related AE: Rash: 3 (18) n (%)
  Drug-related AE: Rash (maculopapular): 4 (24) n (%)
  Drug-related AE: Stomatitis: 3 (18) n (%)
  Drug-related AE: Vomiting: 2 (12) n (%)
  Drug-related SAE: 0 n (%)
  Drug-related grade ≥3 AE: 10 (59) n (%)
  Grade ≥3 AE: 12 (71) n (%)
  Grade ≥3 AE: Abdominal pain: 1 (6) n (%)
  Grade ≥3 AE: Anaemia: 0 n (%)
  Grade ≥3 AE: Blood phosphorus decreased: 1 (6) n (%)
  Grade ≥3 AE: Diarrhoea: 1 (6) n (%)
  Grade ≥3 AE: Fatigue: 2 (12) n (%)
  Grade ≥3 AE: Hyperglycaemia: 2 (12) n (%)
  Grade ≥3 AE: Hyponatraemia: 2 (12) n (%)
  Grade ≥3 AE: Rash macular: 2 (12) n (%)
  On-study deaths: 1 (6) n (%)
  SAE: 5 (29) n (%)
QD arm
  Asthaenic conditions, patients: 59%
  Drug-related AE of any grade: decreased appetite: 29%
  Drug-related AE of any grade: diarrhoea: 29%
  Drug-related AE of any grade: fatigue: 59%
  Drug-related AE of any grade: nausea: 29%
  Drug-related AE of any grade: pruritus: 41%
  Grade ≥3 AE: Fatigue: 12%
  Grade ≥3 AE: Hyperglycaemia: 12%
  Grade ≥3 AE: Hyponatraemia: 12%
  Grade ≥3 AE: macular rash: 12%
  SAEs, patients: 29%
QD milled TAK-228
  Incidence of grade ≥3 drug-related AEs: 59%
QW 20 mg (n=7)
  AE resulting in TAK-228 discontinuation: 0 n (%)
  Drug-related AE: 5 (71) n (%)
  Drug-related AE: Asthaenia: 1 (14) n (%)
  Drug-related AE: Decreased appetite: 1 (14) n (%)
  Drug-related AE: Dehydration: 1 (14) n (%)
  Drug-related AE: Diarrhoea: 4 (57) n (%)
